Results published in ChEMBL document CHEMBL2380287, “PEG mediated synthesis and pharmacological evaluation of some fluoro substituted pyrazoline derivatives as antiinflammatory and analgesic agents” (2013).

System: Rattus norvegicus
Assay: Analgesic activity in rat at 25 mg/kg, po after 60 mins by radiant heat tail flick method relative to control
Format: functional
Settings: 1 h
Method in brief: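 Rats, six per group, were dosed orally at 25 mg/kg. Analgesia was measured at 60 min by the radiant heat tail flick method and expressed as percentage analgesia. Animals were kept on a 12/12 h light/dark cycle with free access to water and standard pellet diet.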

Structure (SMILES)	inhibition in vivo at 25 mg/kg
CC(=O)N1N=C(c2ccc(F)cc2)CC1c1cn(-c2ccccc2)nc1-c1ccc(F)cc1 (stereo not given)	43%
CC(=O)N1N=C(c2ccc(F)cc2)CC1c1cn(-c2ccccc2)nc1-c1ccc(Cl)cc1 (stereo not given)	44%
CC(=O)N1N=C(c2ccc(F)cc2)CC1c1cn(-c2ccccc2)nc1-c1ccc(Br)cc1 (stereo not given)	71%
CC(=O)N1N=C(c2ccc(F)cc2)CC1c1cn(-c2ccccc2)nc1-c1ccc(C)cc1 (stereo not given)	110%
COc1ccc(-c2nn(-c3ccccc3)cc2C2CC(c3ccc(F)cc3)=NN2C(C)=O)cc1 (stereo not given)	66%
CC(=O)N1N=C(c2ccc(F)cc2)CC1c1cn(-c2ccccc2)nc1-c1cccc([N+](=O)[O-])c1 (stereo not given)	109%
CC(=O)N1N=C(c2ccc(F)cc2)CC1c1cn(-c2ccccc2)nc1-c1ccccc1 (stereo not given)	35%
Fc1ccc(C2=NN(c3ccccc3)C(c3cn(-c4ccccc4)nc3-c3ccc(F)cc3)C2)cc1 (stereo not given)	41%
Fc1ccc(C2=NN(c3ccccc3)C(c3cn(-c4ccccc4)nc3-c3ccc(Cl)cc3)C2)cc1 (stereo not given)	43%
Fc1ccc(C2=NN(c3ccccc3)C(c3cn(-c4ccccc4)nc3-c3ccc(Br)cc3)C2)cc1 (stereo not given)	71%
Cc1ccc(-c2nn(-c3ccccc3)cc2C2CC(c3ccc(F)cc3)=NN2c2ccccc2)cc1 (stereo not given)	110%
COc1ccc(-c2nn(-c3ccccc3)cc2C2CC(c3ccc(F)cc3)=NN2c2ccccc2)cc1 (stereo not given)	66%
O=[N+]([O-])c1cccc(-c2nn(-c3ccccc3)cc2C2CC(c3ccc(F)cc3)=NN2c2ccccc2)c1 (stereo not given)	108%
Fc1ccc(C2=NN(c3ccccc3)C(c3cn(-c4ccccc4)nc3-c3ccccc3)C2)cc1 (stereo not given)	35%
CC(=O)Oc1ccccc1C(=O)O [ASPIRIN]	119%
